Active and inactive are the calls of the source. No cut-off for these calls is given here.
Experiments:
[1] = system: Human immunodeficiency virus 1; test: Antiviral activity against HIV1 3B in CEM cells; type: functional, organism-based; conditions: Human immunodeficiency virus 1, 3B, CCRF-CEM
Method in brief: (§1)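 CEM cells at 4×10^4 cells/mL infected with virus at ~100 CCID50 per mL of cell suspension, then mixed 1:1 with serial dilutions of compound. After four days, giant cell formation was scored microscopically.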

[2] = system: Human immunodeficiency virus 2; test: Antiviral activity against HIV2 ROD in CEM cells; type: functional, organism-based; conditions: Human immunodeficiency virus 2, ROD, CCRF-CEM; method in brief: as §1
[3] = Cytotoxicity against CEM cells; type: cell-based; conditions: human, CEM (CCRF-CEM) cells
Method in brief: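 CEM cells were plated at 300,000–500,000 cells/mL with an equal volume of compound dilutions and incubated 3 days at 37 °C. Cell number was counted with a Coulter counter.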

[4] = Selectivity index, ratio of CC50 for CEM cells to EC50 for HIV1 infected CEM cells; type: functional, CCRF-CEM
[5] = biological target: T1, Human immunodeficiency virus type 1 reverse transcriptase (Human immunodeficiency virus 1, UniProt Q72547); test: Inhibition of HIV1 reverse transcriptase using Poly rC.dG template
[6] = biological target: T1, Human immunodeficiency virus type 1 reverse transcriptase; test: Inhibition of HIV1 reverse transcriptase using Poly rA.dT template
Method in brief: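 Recombinant HIV-1(IIIB) RT was assayed in 50 mM Tris-HCl pH 7.8 with 5 mM DTT, 300 mM glutathione, 500 µM EDTA, 150 mM KCl, 5 mM MgCl2, BSA and 0.06% Triton X-100. Template/primer was poly(A).oligo(dT) at 0.1 mM with [3H]dTTP at 0.6 µM. Reactions ran 30 min at 37 °C, followed by TCA precipitation and radioactivity counting.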

Influenza A virus = test: Antiviral activity against influenza virus H3N2 in MDCK cells; type: functional, organism-based
[7] = system: Human immunodeficiency virus 1; test: Antiviral activity against HIV1 3B with reverse transcriptase Lys103 Asn mutation; type: functional, organism-based; conditions: Human immunodeficiency virus 1, 3B
Method in brief: (§2)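 CEM cells at 4×10^4 cells/mL were infected with HIV-1(III_B) strains carrying NNRTI-type RT mutations, at ~100 CCID₅₀ per mL of cell suspension. Infected cells were mixed 1:1 with serial compound dilutions. Giant cell formation was scored microscopically after four days. EC₅₀ is the concentration inhibiting virus-induced cytopathicity by 50%.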

[8] = system: Human immunodeficiency virus 1; test: Antiviral activity against HIV1 3B with reverse transcriptase Leu100Ile mutation; type: functional, organism-based; conditions: Human immunodeficiency virus 1, 3B; method in brief: as §2
[9] = system: Human immunodeficiency virus 1; test: Antiviral activity against HIV1 3B with reverse transcriptase Tyr181Cys mutation; type: functional, organism-based; conditions: Human immunodeficiency virus 1, 3B; method in brief: as §2
[10] = system: Human immunodeficiency virus 1; test: Antiviral activity against HIV1 3B with reverse transcriptase Tyr181Ile mutation; type: functional, organism-based; conditions: Human immunodeficiency virus 1, 3B; method in brief: as §2
[11] = system: Human immunodeficiency virus 1; test: Antiviral activity against HIV1 3B with reverse transcriptase Tyr181His mutation; type: functional, organism-based; conditions: Human immunodeficiency virus 1, 3B

Structure (SMILES)	EC50 [1] [µM]	EC50 [2] [µM]	CC50 [3] [µM]	Ratio CC50/EC50 [4]	IC50 [5] [µM]	IC50 [6] [µM]	Activity (Influenza A virus)	EC50 [7] [µM]	EC50 [8] [µM]	Ki [5] [µM]	EC50 [9] [µM]	EC50 [10] [µM]	EC50 [11] [µM]
CN(C)CCCN1C(=O)CSC1C12CC3CC(CC(C3)C1)C2 (stereo unspecified)	31	> 62	122	4	≥ 620	> 620	inactive						
Cc1cc(C)nc(N2C(=O)CS[C@@H]2C23CC4CC(CC(C4)C2)C3)c1	0.178	> 12	35	198	19	20	inactive	1.5	2.3	12	8.2	> 12	> 12
Cc1cccc(N2C(=O)CSC2C23CC4CC(CC(C4)C2)C3)n1 (stereo unspecified)	21	> 304	> 304	14	40	43	inactive						
O=C1CSC(C23CC4CC(CC(C4)C2)C3)N1c1ccncc1 (stereo unspecified)	> 63	> 63	159	<2.5			inactive						
O=c1[nH]cnc2c1ncn2[C@H]1CC[C@@H](CO)O1 [DIDANOSINE]	4.6		> 250	>54									
Cc1cccnc1N1C(=O)CSC1C12CC3CC(CC(C3)C1)C2 (stereo unspecified)	> 12	> 12	29	<2.5			inactive						
O=C1CSC(C23CC4CC(CC(C4)C2)C3)N1CCN1CCCCC1 (stereo unspecified)	> 11	> 11	44	<4			inactive						
O=C1CSC(C23CC4CC(CC(C4)C2)C3)N1c1ccc(Br)cc1 (stereo unspecified)	> 255	> 255	≥ 255	<1			inactive						
Cc1ccc(N2C(=O)CSC2C23CC4CC(CC(C4)C2)C3)nc1 (stereo unspecified)	> 12	> 12.4	59	<4.8			inactive						
COc1ccc(N2C(=O)CSC2C23CC4CC(CC(C4)C2)C3)cc1 (stereo unspecified)	> 12	> 12	74	<6			inactive						
O=C1CSC(C23CC4CC(CC(C4)C2)C3)N1CCN1CCOCC1 (stereo unspecified)	> 57	> 57.1	140	<3			inactive						
N#Cc1ccc(N2C(=O)CSC2C23CC4CC(CC(C4)C2)C3)cc1 (stereo unspecified)	> 295	> 295	≥ 295	<=1			inactive						
O=C1CSC(C23CC4CC(CC(C4)C2)C3)N1c1ccc(I)cc1 (stereo unspecified)	> 228	> 45	≥ 228	<=1			inactive						
Cc1ccnc2c1NC(=O)c1cccnc1N2C1CC1 [NEVIRAPINE]		> 50	> 50										
CCN(CC)CCCN1C(=O)CSC1C12CC3CC(CC(C3)C1)C2 (stereo unspecified)	28	> 57	89	3.1	> 571	> 571	inactive						
O=C1CSC(C23CC4CC(CC(C4)C2)C3)N1c1cccnc1 (stereo unspecified)	≥ 32	> 63	105	<=3	≥ 636	≥ 636	inactive						
Cc1cc(C)nc(N2C(=O)CSC2C)c1 (stereo unspecified)	> 450	> 450	> 450	>450	≥ 900	> 900							
Cc1cc(C)nc(N2C(=O)CSC2C23CC4CC(CC(C4)C2)C3)c1 (stereo unspecified)	0.35	> 11.7	42	120	29	38							
O=C1CSC(C23CC4CC(CC(C4)C2)C3)N1c1ccc(Cl)cc1 (stereo unspecified)	> 57	> 57.5	≥ 287	<=5			inactive						
Cc1ccnc(N2C(=O)CSC2C23CC4CC(CC(C4)C2)C3)c1 (stereo unspecified)	5.6	> 304	> 304	>54	40	88	inactive						
Cc1cc(C)nc(N2C(=O)CS[C@H]2C23CC4CC(CC(C4)C2)C3)c1	12	> 58	44	3.8	> 584	> 584	inactive						
O=C1CSC(C23CC4CC(CC(C4)C2)C3)N1c1ccccn1 (stereo unspecified)	> 318	> 318	> 318	<1			inactive						
CCN(CC)CCN1C(=O)CSC1C12CC3CC(CC(C3)C1)C2 (stereo unspecified)	7.7	> 59	56	7.2	475	481	inactive						
O=C1CSC(C23CC4CC(CC(C4)C2)C3)N1c1ccc(Cl)c(C(F)(F)F)c1 (stereo unspecified)	> 48	> 48	> 240	<1			inactive						
CN(C)CCN1C(=O)CSC1C12CC3CC(CC(C3)C1)C2 (stereo unspecified)	65	> 65	125	1.9	> 648	> 648	inactive						
O=C1CSC(C23CC4CC(CC(C4)C2)C3)N1c1ccc(F)cc1 (stereo unspecified)	> 302	> 302	≥ 302	<=1			inactive						

— ChEMBL document CHEMBL1147853, “Synthesis and anti-HIV studies of 2-adamantyl-substituted thiazolidin-4-ones” (Eur J Med Chem, 2007)
